From ChEMBL document CHEMBL5674869, “The Histone Methyltransferase Inhibitor A-366 Uncovers a Role for G9a/GLP in the Epigenetics of Leukemia” (PLoS One, 2015) come the findings set out here.

For data set [1], the target named is T1, Histone-lysine N-methyltransferase EHMT2 (Homo sapiens) (UniProt Q96KQ7).
T1 sequence (whole entry): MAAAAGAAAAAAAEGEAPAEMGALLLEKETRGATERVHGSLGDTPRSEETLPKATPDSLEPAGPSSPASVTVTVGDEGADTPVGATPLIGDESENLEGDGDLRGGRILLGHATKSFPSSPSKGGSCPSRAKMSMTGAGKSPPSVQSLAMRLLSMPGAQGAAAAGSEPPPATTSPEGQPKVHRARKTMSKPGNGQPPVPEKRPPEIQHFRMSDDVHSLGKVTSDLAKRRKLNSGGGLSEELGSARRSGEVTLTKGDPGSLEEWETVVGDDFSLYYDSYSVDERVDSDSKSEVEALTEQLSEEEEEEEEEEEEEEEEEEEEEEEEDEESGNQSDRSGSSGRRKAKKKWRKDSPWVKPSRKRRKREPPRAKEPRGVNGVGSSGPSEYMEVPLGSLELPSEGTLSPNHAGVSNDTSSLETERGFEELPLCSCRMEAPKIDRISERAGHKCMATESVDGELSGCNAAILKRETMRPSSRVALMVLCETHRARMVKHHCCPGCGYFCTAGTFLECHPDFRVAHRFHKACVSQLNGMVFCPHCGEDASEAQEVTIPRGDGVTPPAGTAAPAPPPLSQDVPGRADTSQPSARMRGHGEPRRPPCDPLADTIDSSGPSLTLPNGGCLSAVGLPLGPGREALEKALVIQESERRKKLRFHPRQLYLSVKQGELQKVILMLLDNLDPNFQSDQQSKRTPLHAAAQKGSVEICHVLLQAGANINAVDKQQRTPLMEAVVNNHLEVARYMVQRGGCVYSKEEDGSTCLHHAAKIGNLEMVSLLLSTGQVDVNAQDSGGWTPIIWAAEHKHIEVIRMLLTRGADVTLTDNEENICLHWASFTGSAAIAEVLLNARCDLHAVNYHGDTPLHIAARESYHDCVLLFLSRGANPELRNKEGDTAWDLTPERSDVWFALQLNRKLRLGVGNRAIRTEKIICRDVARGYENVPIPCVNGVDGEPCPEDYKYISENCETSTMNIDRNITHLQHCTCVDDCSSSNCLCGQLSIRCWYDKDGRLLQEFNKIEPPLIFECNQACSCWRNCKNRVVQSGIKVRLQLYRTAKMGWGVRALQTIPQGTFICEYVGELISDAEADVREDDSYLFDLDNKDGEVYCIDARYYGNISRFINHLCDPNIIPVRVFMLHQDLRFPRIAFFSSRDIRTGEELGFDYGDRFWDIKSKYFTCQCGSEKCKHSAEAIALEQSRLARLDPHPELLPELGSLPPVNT
Nature of the data set: Inhibition of G9a in human MV4-11 cells assessed as increase in cell differentiation marker CD11b for 14 days by flow cytometry. The following applies: time 14.0 day. A general note: A flow cytometer gives signals particle by particle.

Data set [2] in a line: Cytotoxicity against human PBMC cells assessed as effect on cell viability after 48 hrs by Cell-titerGlo assay. Format: toxicity, cell-based. Put shortly:
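PBMCs from two human donors were pooled and grown in AIM-V medium. Cells were treated with compound for 48 h. Viability was read by CellTiter-Glo endpoint.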

In a further data set the test system is MCF7. As to the kind of experiment: Antiproliferative activity against human MCF7 cells assessed as effect on colony formation at 0.1 to 10 uM after 14 days by crystal violet staining based clonogenic assay. It counts as functional, cell-based. The following applies: dose 0.1-10 µM, time 14.0 day. Put shortly: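 Clonogenic assay: 500 live cells per well were seeded into six-well plates in drug-free medium. Compound diluted in culture medium was added 24 h later. Cells were cultured at 37°C, then fixed and stained with 0.2% crystal violet. Colonies were counted on an automated colony counter.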

The test system of a further data set is MV4-11. As to the kind of experiment: Induction of cell cycle arrest in human MV4-11 cells assessed as increase in subG0/G1 cells after 14 days by propidium iodide staining based flow cytometry. Format: functional. The following applies: time 14.0 day. Summed up:
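MV4;11 cells treated 14 days with compound over a concentration range. They were then washed in cold PBS and stained 20 min with 50 μg/ml propidium iodide, 0.1 mg/ml RNase A, 0.1% BSA and 0.1% Triton X-100. Cell-cycle DNA content, including sub-G1/G0 fraction, measured by flow cytometry on BD LSR-II.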

Calls of active or inactive are those of the source. The calls are words filed in the database; no cut-off is given here.

With `COc1cc2c(cc1OCCCN1CCCC1)N=C(N)C21CCC1`, the inhibition entry in data set [1] is “Active”. Further, the Activity entry in data set [2] is “Non-Toxic”. Also, the result in the data set with MCF7 was inactive. Further, in the data set on MV4-11, the outcome was Active.
